# Assay results collected from several papers.
# Each line is one published result; the experiments were not run side by side.
# Nectin-4: Nectin-4 (Homo sapiens, UniProt Q96NY8)
# UCK1: UCK1 (Homo sapiens, UniProt Q9HA47)
# PIK3C2B: Phosphatidylinositol 4-phosphate 3-kinase C2 domain-containing subunit beta (PIK3C2B, Homo sapiens, UniProt O00750)
# STK16: Serine/threonine-protein kinase 16 (STK16, Homo sapiens, UniProt O75716)
SMILES,target,read-out,technique,notes,Kd
CCCC[C@@H]1NC(=O)[C@H](Cc2ccc(O)cc2)NC(=O)[C@@H]2CCCN2C(=O)[C@H](CC(=O)O)NC(=O)[C@H](C)NC(=O)[C@H](Cc2ccccc2)NC(=O)[C@@H]2CSCCC(=O)N3CN(CN(C3)C(=O)CCSC[C@@H](C(=O)N[C@@H](C)C(N)=O)NC1=O)C(=O)CCSC[C@H](NC(C)=O)C(=O)N[C@@H](CC(C)(C)C)C(=O)N1CCC[C@H]1C(=O)N[C@@H](CCC(=O)O)C(=O)N[C@H](CCCCNC(=O)CCc1cn(CC(=O)N[C@H]3CSCCC(=O)N4CN5CN(C4)C(=O)CCSC[C@H](NC(=O)[C@@H](CC(=O)O)NC(=O)[C@H](Cc4cccc6ccccc46)NC(=O)[C@@H]4CCCN4C3=O)C(=O)N[C@@H](CCSC)C(=O)N[C@@H](CCCCNC(=N)N)C(=O)N[C@@H](CC(=O)O)C(=O)N[C@@H](Cc3c[nH]c4ccccc34)C(=O)N[C@@H](CO)C(=O)N[C@@H]([C@@H](C)O)C(=O)N3CCC[C@H]3C(=O)N3C[C@H](O)C[C@H]3C(=O)N[C@@H](Cc3c[nH]c4ccccc34)C(=O)N[C@H](C(N)=O)CSCCC5=O)nn1)C(=O)N1CCC[C@H]1C(=O)N[C@@H](Cc1ccc(O)cc1)C(=O)N2,Nectin-4,binding,SPR,,0.001 µM
Nc1ncnc2c1ncn2[C@@H]1O[C@H](COP(=O)(O)O)[C@@H](O)[C@H]1O,"Adenylosuccinate lyase (ADSL, Homo sapiens, UniProt P30566, R303C)",binding,ITC,,130 µM
[N-]=[N+]=N[C@@H]1[C@H](O)[C@@H](CO)O[C@H]1n1ccc(=O)[nH]c1=O,UCK1,binding,fluorescence,,0.181 µM
CCN(CC)c1ccc2cc(C(=O)NCCNC(=O)c3ccc(-c4cc(-c5ccc(C#N)cc5)nc(-c5ccco5)c4)cc3)c(=O)oc2c1,"Myc proto-oncogene protein (MYC, Homo sapiens, UniProt P01106)",binding,SPR,,0.151 µM
O=c1ccn([C@@H]2O[C@H](CO)[C@@H](O)[C@H]2O)c(=O)[nH]1,UCK1,binding,fluorescence,,0.0564 µM
CCCC[C@@H]1NC(=O)[C@H](Cc2ccc(O)cc2)NC(=O)[C@@H]2CCCN2C(=O)[C@H](CCC(=O)O)NC(=O)[C@H](C)NC(=O)[C@H](Cc2ccccc2)NC(=O)[C@@H]2CSCCC(=O)N3CN(CN(C3)C(=O)CCSC[C@H](NC(C)=O)C(=O)N[C@@H](CC(C)(C)C)C(=O)N3CCC[C@H]3C(=O)N[C@@H](CCC(=O)O)C(=O)N[C@H](CCCCNC(=O)CCc3cn(CCOCCOCCOCCN(CCOCCOCCOCCC(=O)N[C@H]4CSCCC(=O)N5CN6CN(C5)C(=O)CCSC[C@H](NC(=O)[C@@H](CC(=O)O)NC(=O)[C@H](Cc5cccc7ccccc57)NC(=O)[C@@H]5CCCN5C4=O)C(=O)N[C@@H](CCSC)C(=O)N[C@@H](CCCCNC(=N)N)C(=O)N[C@@H](CC(=O)O)C(=O)N[C@@H](Cc4c[nH]c5ccccc45)C(=O)N[C@@H](CO)C(=O)N[C@@H]([C@@H](C)O)C(=O)N4CCC[C@H]4C(=O)N4C[C@H](O)C[C@H]4C(=O)N[C@@H](Cc4c[nH]c5ccccc45)C(=O)N[C@H](C(N)=O)CSCCC6=O)CCOCCOCCOCCn4cc(CCC(=O)NCCCC[C@H]5NC(=O)[C@H](CCC(=O)O)NC(=O)[C@@H]6CCCN6C(=O)[C@H](CC(C)(C)C)NC(=O)[C@@H](NC(C)=O)CSCCC(=O)N6CN7CN(C6)C(=O)CCSC[C@H](NC(=O)[C@H](Cc6ccc(O)cc6)NC(=O)[C@@H]6CCCN6C5=O)C(=O)N[C@@H](Cc5ccccc5)C(=O)N[C@@H](C)C(=O)N[C@@H](CCC(=O)O)C(=O)N5CCC[C@H]5C(=O)N[C@@H](Cc5ccc(O)cc5)C(=O)N[C@@H](CCCC)C(=O)N[C@H](C(N)=O)CSCCC7=O)nn4)nn3)C(=O)N3CCC[C@H]3C(=O)N[C@@H](Cc3ccc(O)cc3)C(=O)N2)C(=O)CCSC[C@@H](C(N)=O)NC1=O,Nectin-4,binding,SPR,,0.0027 µM
CC(=O)N[C@H](C(=O)N1C[C@H](O)C[C@H]1C(=O)NCc1ccc(-c2scnc2C)cc1)C(C)(C)SCCCCCCNC(=O)C[C@@H]1N=C(c2ccc(Cl)cc2)c2c(sc(C)c2C)-n2c(C)nnc21,"Bromodomain-containing protein 3, BD2 (BRD3, Homo sapiens, UniProt Q15059)",binding,ITC,,0.039 µM
CCC(=O)N1CCC(C(=O)N(C)CC(=O)N2CCN(c3nc(-c4cnc(N)nc4C(F)F)nc(N4CCOCC4)n3)CC2)CC1,PIK3C2B,binding,competition with immobilised ligand,,0.365 µM
CC(=O)N[C@H](C(=O)N[C@H](C(=O)N[C@@H](Cc1ccccc1)C(=O)N[C@H](C(=O)N[C@@H](CO)C(=O)N[C@@H](Cc1c[nH]c2ccccc12)C(=O)N[C@@H](CCC(=O)O)C(=O)N[C@@H](CCC(=O)O)C(=O)N[C@@H](Cc1ccc(O)cc1)C(=O)N[C@@H](CC(C)C)C(=O)N[C@@H](CC(=O)O)C(=O)N[C@@H](Cc1c[nH]c2ccccc12)C(=O)N[C@H](C(N)=O)C(C)C)[C@@H](C)O)C(C)C)[C@@H](C)O,"Proprotein convertase subtilisin/kexin type 9 (PCSK9, Homo sapiens, UniProt Q8NBP7)",binding,SPR,,0.667 µM
Cc1cc(Nc2cc3ncccc3c(N[C@@H]3C[C@H]4CC[C@@H](C3)N4CCC#N)n2)n[nH]1,STK16,binding,competition with immobilised ligand,,0.11 µM
NC(=O)c1ncn([C@@H]2O[C@H](COP(=O)(O)O)[C@@H](O)[C@H]2O)c1N,"Adenylosuccinate lyase (ADSL, Homo sapiens, UniProt P30566)",binding,ITC,,34 µM
C=CC(=O)N1CCC(C(=O)N(C)CC(=O)N2CCN(c3nc(-c4cnc(N)nc4C(F)F)nc(N4CCOCC4)n3)CC2)CC1,PIK3C2B,binding,competition with immobilised ligand,,0.155 µM
CCCN1CCN(c2ccc(-c3cncc(Cl)c3N3CCC4(CCNC4=O)CC3)cc2)CC1,STK16,cell-free assay,,lysate,19.4 µM
O=C(CCCCCCC(=O)Nc1ccc([C@H]2O[C@@H](CSc3nc(-c4ccccc4)c(-c4ccccc4)o3)C[C@@H](c3ccc(CO)cc3)O2)cc1)NO,"Histone deacetylase 2 (HDAC2, Homo sapiens, UniProt Q92769)",cell-free assay,,,> 30.2 µM
NC(=O)C1=CN([C@@H]2O[C@H](COP(=O)(O)OP(=O)(O)OC[C@H]3O[C@@H](n4cnc5c(N)ncnc54)[C@H](OP(=O)(O)O)[C@@H]3O)[C@@H](O)[C@H]2O)C=CC1,"ZMO1885 (Zymomonas mobilis, UniProt Q5NLA1, D294W/Y343W)",binding,,,53 µM
CCCC[C@@H]1NC(=O)[C@H](Cc2ccc(O)cc2)NC(=O)[C@@H]2CCCN2C(=O)[C@H](CC(=O)O)NC(=O)[C@H](C)NC(=O)[C@H](Cc2ccccc2)NC(=O)[C@@H]2CSCCC(=O)N3CN(CN(C3)C(=O)CCSC[C@@H](C(=O)N[C@@H](C)C(N)=O)NC1=O)C(=O)CCSC[C@H](NC(C)=O)C(=O)N[C@@H](CC(C)(C)C)C(=O)N1CCC[C@H]1C(=O)N[C@@H](CCC(=O)O)C(=O)N[C@H](CCCCNC(=O)CCc1cn(CCOCCOCCOCCOCCOCCC(=O)N[C@H]3CSCCC(=O)N4CN5CN(C4)C(=O)CCSC[C@H](NC(=O)[C@@H](CC(=O)O)NC(=O)[C@H](Cc4cccc6ccccc46)NC(=O)[C@@H]4CCCN4C3=O)C(=O)N[C@@H](CCSC)C(=O)N[C@@H](CCCCNC(=N)N)C(=O)N[C@@H](CC(=O)O)C(=O)N[C@@H](Cc3c[nH]c4ccccc34)C(=O)N[C@@H](CO)C(=O)N[C@@H]([C@@H](C)O)C(=O)N3CCC[C@H]3C(=O)N3C[C@H](O)C[C@H]3C(=O)N[C@@H](Cc3c[nH]c4ccccc34)C(=O)N[C@H](C(N)=O)CSCCC5=O)nn1)C(=O)N1CCC[C@H]1C(=O)N[C@@H](Cc1ccc(O)cc1)C(=O)N2,Nectin-4,binding,SPR,,0.0018 µM
Cc1cnc(-c2ccc(-c3ccc(NC(=O)Nc4c(F)cc(F)cc4F)cc3F)c3c2C(=O)NC3)[nH]1,"Cytoplasmic tyrosine-protein kinase BMX (BMX, Homo sapiens, UniProt P51813)",binding,competition with immobilised ligand,,0.014 µM
